According to ChEMBL document CHEMBL1134566, “Human thioredoxin reductase is efficiently inhibited by (2,2':6',2' '-terpyridine)platinum(II) complexes. Possible implications for a novel antitumor strategy” (J Med Chem, 2001):

Tests used:
Thioredoxin reductase [1] = target: T1, Thioredoxin reductase (Homo sapiens, UniProt Q16881+Q9NNW7+Q86VQ6); experiment: Inhibitory concentration at 50% inhibition; assay type: protein assay
Outline: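 Tight-binding hTrxR inhibition. Human placental TrxR (~2 nM) in 100 mM potassium phosphate, 2 mM EDTA, pH 7.4, reduced with 200 μM NADPH, then preincubated with varying inhibitor for 5 min at 25 °C (footnote says 2 min). Activity started with 3 mM DTNB and read as A412 increase. IC50 taken from dose-response curves.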

Thioredoxin reductase [2] = target: T1, Thioredoxin reductase; experiment: Inhibitory concentration used to inhibit the enzyme competitively with the substrate; assay type: protein assay
Outline: (§1)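 Reversible competitive component. About 2 nM placental hTrxR with DTNB 50 μM–1 mM and a single inhibitor concentration (10 nM–1 μM) in phosphate/EDTA buffer, pH 7.4. Started with 200 μM NADPH at 25 °C, TNB formation read at 412 nm. Km' compared with Km without inhibitor; Ki = Km[I]/(Km' − Km).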

[3] = target: Glutathione reductase, mitochondrial (Homo sapiens) (UniProt P00390); experiment: Percent inhibition of the glutathione reductase after 2 min incubation at 10 uM inhibitory concentration
Outline: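 Human glutathione reductase in 47 mM potassium phosphate, 1 mM EDTA, 200 mM KCl, pH 6.9, 100 μM NADPH. Enzyme preincubated 2 min with 10 μM compound in the assay mixture, then started with 1 mM GSSG at 25 °C. NADPH consumption followed as A340 decrease; percent inhibition versus uninhibited enzyme.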

Thioredoxin reductase [4] = target: T1, Thioredoxin reductase; experiment: Michaelis-Menten constant (Km') for DTNB (5,5'-dithiobis(2-nitrobenzoate) in the presence of the compound; assay type: protein assay; outline: as §1
Thioredoxin reductase [5] = target: T1, Thioredoxin reductase; experiment: Inhibitory concentration for Km'; assay type: protein assay; outline: as §1
HNO 97 cell line = experiment: 50% Growth inhibition on HNO97 head and neck squamous carcinoma cell lines; assay type: functional, cell-based
Outline: (§2)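 BrdU incorporation proliferation assay. 7×10^3 cells/well in RPMI 1640 with 10% FCS, 8 replicas. Compound added 24 h after seeding at 1, 5, 10 or 20 μM, either once or three times at 24 h intervals; 67 h total incubation. BrdU (100 μM final) added 48 h after first addition. Absorbance expressed relative to untreated controls (100%). IC50 ± SD from ≥2 independent experiments.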

HNO199 cell line = experiment: 50% Growth inhibition on HNO199 head and neck squamous carcinoma cell lines; assay type: functional, cell-based; outline: as §2
NCH89 = experiment: 50% Growth inhibition on NCH89 glioma cell lines; assay type: functional, cell-based; outline: as §2
NCH37 = experiment: 50% Growth inhibition on NCH37 glioma cell lines
NCH82 = experiment: 50% Growth inhibition on NCH82 glioma cell lines
[6] = target: Glutathione reductase, mitochondrial (Homo sapiens) (UniProt P00390); experiment: Percent GR activity after exposure to 10 uM for 67 hr
Outline: (§3)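 NCH37 glioblastoma cells in RPMI 1640 with 10% FCS at 37 °C, 5% CO2, given compound once or as doses at 0, 24 and 48 h. Sampled at 30, 90, 270 min or 67 h. Intact cells washed in PBS and sonicated; cleared lysate assayed. TrxR used 100 μM E. coli thioredoxin, with NADPH oxidase background subtracted. GR used the GSSG/NADPH A340 assay. mU/10^6 cells given as % of untreated controls, mean of three experiments.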

[7] = target: Glutathione reductase, mitochondrial (Homo sapiens) (UniProt P00390); experiment: Percent GR activity after exposure to 1 uM for 270 min; outline: as §3
[8] = target: Glutathione reductase, mitochondrial (Homo sapiens) (UniProt P00390); experiment: Percent GR activity after exposure to 1 uM for 30 min; outline: as §3
[9] = target: Glutathione reductase, mitochondrial (Homo sapiens) (UniProt P00390); experiment: Percent GR activity after exposure to 1 uM for 67 hr; outline: as §3
[10] = target: Glutathione reductase, mitochondrial (Homo sapiens) (UniProt P00390); experiment: Percent GR activity after exposure to 1 uM for 90 min; outline: as §3
[11] = target: Glutathione reductase, mitochondrial (Homo sapiens) (UniProt P00390); experiment: Percent GR activity after exposure to 3x1 uM concentration at regular intervals of 0,24,48 hours for the period of 67 hours; outline: as §3
[12] = target: Glutathione reductase, mitochondrial (Homo sapiens) (UniProt P00390); experiment: Percent GR activity after exposure to 3x10 uM concentration at regular intervals of 0,24,48 hours for the period of 67 hours; outline: as §3
[13] = target: Glutathione reductase, mitochondrial (Homo sapiens) (UniProt P00390); experiment: Percent GR activity after exposure to 3x5 uM concentration at regular intervals of 0,24,48 hours for the period of 67 hours; outline: as §3
[14] = target: Glutathione reductase, mitochondrial (Homo sapiens) (UniProt P00390); experiment: Percent GR activity after exposure to 5 uM for 67 hr; outline: as §3
Thioredoxin reductase [15] = target: T1, Thioredoxin reductase; experiment: Percent TrxR activity after exposure to 3x1 uM concentration at regular intervals of 0,24,48 hours for the period of 67 hours; assay type: functional; outline: as §3
Thioredoxin reductase [16] = target: T1, Thioredoxin reductase; experiment: Percent TrxR activity after exposure to 3x10 uM concentration at regular intervals of 0,24,48 hours for the period of 67 hours; assay type: functional; outline: as §3
Thioredoxin reductase [17] = target: T1, Thioredoxin reductase; experiment: Percent TrxR activity after exposure to 3x5 uM concentration at regular intervals of 0,24,48 hours for the period of 67 hours; assay type: functional; outline: as §3
Thioredoxin reductase [18] = target: T1, Thioredoxin reductase; experiment: Percent TrxR activity after exposure to 5 uM for 30 mins; assay type: functional; outline: as §3
Thioredoxin reductase [19] = target: T1, Thioredoxin reductase; experiment: Percent TrxR activity after exposure to 5 uM for 67 hr; assay type: functional; outline: as §3
Thioredoxin reductase [20] = target: T1, Thioredoxin reductase; experiment: Percent TrxR activity after exposure to 10 uM for 67 hrs; assay type: functional; outline: as §3
Thioredoxin reductase [21] = target: T1, Thioredoxin reductase; experiment: Percent TrxR activity after exposure to 1 uM for 270 mins; assay type: functional; outline: as §3
Thioredoxin reductase [22] = target: T1, Thioredoxin reductase; experiment: Percent TrxR activity after exposure to 1 uM for 67h; assay type: functional; outline: as §3
Thioredoxin reductase [23] = target: T1, Thioredoxin reductase; experiment: Percent TrxR activity after exposure to 1 uM for 90 mins; assay type: functional; outline: as §3
Thioredoxin reductase [24] = target: T1, Thioredoxin reductase; experiment: Percent TrxR activity after exposure to 1 uM for 30 mins; assay type: functional; outline: as §3

Glutathione reductase, mitochondrial (Homo sapiens), sequence (P00390 whole entry): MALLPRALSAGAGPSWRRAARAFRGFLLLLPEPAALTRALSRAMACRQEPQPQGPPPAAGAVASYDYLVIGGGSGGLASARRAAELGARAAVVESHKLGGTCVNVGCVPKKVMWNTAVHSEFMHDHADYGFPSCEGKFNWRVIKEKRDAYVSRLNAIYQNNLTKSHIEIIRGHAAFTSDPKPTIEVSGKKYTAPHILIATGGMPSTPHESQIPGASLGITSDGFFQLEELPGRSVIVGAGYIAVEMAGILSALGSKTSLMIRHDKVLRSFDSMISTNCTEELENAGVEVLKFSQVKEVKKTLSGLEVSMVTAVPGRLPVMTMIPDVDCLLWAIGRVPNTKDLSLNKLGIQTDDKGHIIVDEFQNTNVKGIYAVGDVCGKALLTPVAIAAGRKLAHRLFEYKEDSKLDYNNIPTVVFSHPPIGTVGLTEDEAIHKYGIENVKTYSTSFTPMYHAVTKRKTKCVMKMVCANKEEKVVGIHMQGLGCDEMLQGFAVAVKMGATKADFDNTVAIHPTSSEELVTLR
T1 sequence (Q86VQ6 whole entry, looked up, chain 1 of 3): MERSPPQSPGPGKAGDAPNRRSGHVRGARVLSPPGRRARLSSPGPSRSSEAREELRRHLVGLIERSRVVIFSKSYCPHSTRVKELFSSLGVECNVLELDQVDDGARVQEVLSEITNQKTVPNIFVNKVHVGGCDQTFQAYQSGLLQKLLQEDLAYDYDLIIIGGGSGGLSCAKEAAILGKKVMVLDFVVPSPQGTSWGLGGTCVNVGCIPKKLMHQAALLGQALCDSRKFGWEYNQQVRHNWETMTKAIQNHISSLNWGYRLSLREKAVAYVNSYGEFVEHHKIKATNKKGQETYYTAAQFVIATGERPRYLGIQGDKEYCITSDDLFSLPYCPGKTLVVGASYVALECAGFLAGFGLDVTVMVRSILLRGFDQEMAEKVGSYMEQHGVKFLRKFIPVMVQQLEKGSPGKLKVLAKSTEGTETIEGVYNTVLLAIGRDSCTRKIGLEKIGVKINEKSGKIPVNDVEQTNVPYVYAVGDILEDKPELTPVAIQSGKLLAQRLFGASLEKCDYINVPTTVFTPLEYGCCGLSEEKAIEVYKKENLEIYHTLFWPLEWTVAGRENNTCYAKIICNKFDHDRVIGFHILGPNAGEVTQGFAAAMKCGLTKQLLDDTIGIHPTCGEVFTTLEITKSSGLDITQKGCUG
T1 sequence (Q9NNW7 whole entry, looked up, chain 2 of 3): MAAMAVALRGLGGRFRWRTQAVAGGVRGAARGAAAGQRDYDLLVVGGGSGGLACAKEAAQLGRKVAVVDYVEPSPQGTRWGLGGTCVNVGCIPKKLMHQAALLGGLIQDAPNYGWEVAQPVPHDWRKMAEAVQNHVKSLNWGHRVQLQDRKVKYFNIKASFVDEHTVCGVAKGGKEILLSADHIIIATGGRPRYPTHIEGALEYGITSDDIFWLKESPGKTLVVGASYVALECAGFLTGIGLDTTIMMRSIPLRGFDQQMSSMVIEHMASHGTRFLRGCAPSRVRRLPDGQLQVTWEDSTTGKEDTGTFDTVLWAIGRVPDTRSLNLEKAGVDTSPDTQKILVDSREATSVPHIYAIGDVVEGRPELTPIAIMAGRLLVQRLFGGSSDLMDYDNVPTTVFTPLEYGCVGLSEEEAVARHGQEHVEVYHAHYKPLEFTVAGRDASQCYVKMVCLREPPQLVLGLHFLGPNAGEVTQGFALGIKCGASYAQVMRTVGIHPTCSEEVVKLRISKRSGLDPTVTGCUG
T1 sequence (Q16881 whole entry, looked up, chain 3 of 3): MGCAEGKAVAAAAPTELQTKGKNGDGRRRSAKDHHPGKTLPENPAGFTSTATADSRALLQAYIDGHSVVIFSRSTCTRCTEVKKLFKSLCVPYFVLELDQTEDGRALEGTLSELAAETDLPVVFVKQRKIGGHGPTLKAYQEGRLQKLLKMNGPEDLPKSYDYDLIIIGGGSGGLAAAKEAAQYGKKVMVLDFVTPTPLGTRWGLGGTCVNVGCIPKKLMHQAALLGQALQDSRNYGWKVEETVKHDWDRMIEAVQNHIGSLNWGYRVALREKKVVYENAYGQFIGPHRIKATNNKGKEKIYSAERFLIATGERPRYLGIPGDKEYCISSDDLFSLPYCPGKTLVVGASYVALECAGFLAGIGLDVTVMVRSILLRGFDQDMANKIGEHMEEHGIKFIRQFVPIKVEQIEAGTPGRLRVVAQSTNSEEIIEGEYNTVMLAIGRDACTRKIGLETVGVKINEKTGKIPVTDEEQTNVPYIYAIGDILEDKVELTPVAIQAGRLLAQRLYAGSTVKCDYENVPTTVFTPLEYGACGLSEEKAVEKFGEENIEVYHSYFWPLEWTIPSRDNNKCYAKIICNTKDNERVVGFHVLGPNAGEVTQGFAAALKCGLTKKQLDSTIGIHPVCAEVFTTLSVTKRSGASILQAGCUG

Substance	IC50 (Thioredoxin reductase [1])	Ki (Thioredoxin reductase [2])	inhibition [3]	Km' (Thioredoxin reductase [4])	[I] for Km' (Thioredoxin reductase [5])	further results
2-Mercaptoimidazole Bis[(4'-chloro-2,2':6',2''-terpyridine)platinum (II)] Trinitrate [listing 1 of 2 here]	3 nM	11 nM				
2-Mercaptoimidazole Bis[(4'-chloro-2,2':6',2''-terpyridine)platinum (II)] Trinitrate [listing 2 of 2 here]			20%	1010 µM	0.1 µM	
2-Mercaptopyridine (4'-chloro-2,2':6',2''-terpyridine)platinum (II) Nitrate [listing 1 of 2 here]	6 nM	7 nM				
4-Mercaptoethanol-(2,2':6',2''-terpyridine)platinum (II) Nitrate [listing 1 of 2 here]	35 nM	348 nM				
4-Mercaptoethanol-(2,2':6',2''-terpyridine)platinum (II) Nitrate [listing 2 of 2 here]			7%	399 µM	1 µM	
4-Mercaptoethanol-(2,2':6',4'-chloro,2''-terpyridine)platinum (II) Nitrate [listing 2 of 2 here]			55%	4740 µM	1 µM	
4-Mercaptopyridine (4'-chloro-2,2':6',2''-terpyridine)platinum (II) Nitrate [listing 1 of 2 here]	4 nM	5 nM				IC50 (HNO 97 cell line): 5500 nM; IC50 (HNO199 cell line): 9200 nM; IC50 (NCH89): 2500 nM; IC50 (NCH37): 10500 nM; IC50 (NCH82): 7400 nM
4-Mercaptopyridine (4'-chloro-2,2':6',2''-terpyridine)platinum (II) Nitrate [listing 2 of 2 here]			90%	1060 µM	0.05 µM	Activity [6]: 260%; Activity [7]: 110%; Activity [8]: 90%; Activity [9]: 220%; Activity [10]: 90%; Activity [11]: 180%; Activity [12]: 180%; Activity [13]: 220%; Activity [14]: 200%; Activity (Thioredoxin reductase [15]): 110%; Activity (Thioredoxin reductase [16]): 5%; Activity (Thioredoxin reductase [17]): 60%; Activity (Thioredoxin reductase [18]): 30%; Activity (Thioredoxin reductase [19]): 130%; Activity (Thioredoxin reductase [20]): 80%; Activity (Thioredoxin reductase [21]): 90%; Activity (Thioredoxin reductase [22]): 160%; Activity (Thioredoxin reductase [23]): 50%; Activity (Thioredoxin reductase [24]): 50%

Second part, led by results:

IC50 (Thioredoxin reductase [1])	Ki (Thioredoxin reductase [2])	inhibition [3]	Km' (Thioredoxin reductase [4])	[I] for Km' (Thioredoxin reductase [5])	Substance	further results
		47%	247 µM	0.01 µM	2-Mercaptopyridine (4'-chloro-2,2':6',2''-terpyridine)platinum (II) Nitrate [listing 2 of 2 here]	
7 nM	17 nM				2-Mercaptopyrimidine (4'-chloro-2,2':6',2''-terpyridine)platinum (II) Nitrate [listing 1 of 2 here]	
		66%	715 µM	0.1 µM	2-Mercaptopyrimidine (4'-chloro-2,2':6',2''-terpyridine)platinum (II) Nitrate [listing 2 of 2 here]	
30 nM	22 nM				4-Mercaptoethanol-(2,2':6',4'-chloro,2''-terpyridine)platinum (II) Nitrate [listing 1 of 2 here]	
